{"source": "ChEMBL document CHEMBL3124793", "about": "“Discovery of spirofused piperazine and diazepane amides as selective histamine-3 antagonists with in vivo efficacy in a mouse model of cognition” (J Med Chem, 2014)", "key": {"[1]": {"molecular_target": "Phosphodiesterase 4 (Homo sapiens) (UniProt P27815+Q08499+Q07343+Q08493)", "assay": "Activity at PDE4 (unknown origin) at 10 uM relative to control", "format": "protein assay", "outline": "(§1)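 Single-concentration binding at 10 μM against a panel of off-targets, run by an outside testing laboratory; activity judged against each assay's defined criteria.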"}, "[2]": {"assay": "Percentage unbound in rat plasma", "format": "ADME, cell-free", "outline": "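Plasma protein binding in human or rat plasma, expressed as percent free.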"}, "[3]": {"molecular_target": "Sodium-dependent noradrenaline transporter (Homo sapiens) (UniProt P23975)", "sequence (P23975 whole entry)": "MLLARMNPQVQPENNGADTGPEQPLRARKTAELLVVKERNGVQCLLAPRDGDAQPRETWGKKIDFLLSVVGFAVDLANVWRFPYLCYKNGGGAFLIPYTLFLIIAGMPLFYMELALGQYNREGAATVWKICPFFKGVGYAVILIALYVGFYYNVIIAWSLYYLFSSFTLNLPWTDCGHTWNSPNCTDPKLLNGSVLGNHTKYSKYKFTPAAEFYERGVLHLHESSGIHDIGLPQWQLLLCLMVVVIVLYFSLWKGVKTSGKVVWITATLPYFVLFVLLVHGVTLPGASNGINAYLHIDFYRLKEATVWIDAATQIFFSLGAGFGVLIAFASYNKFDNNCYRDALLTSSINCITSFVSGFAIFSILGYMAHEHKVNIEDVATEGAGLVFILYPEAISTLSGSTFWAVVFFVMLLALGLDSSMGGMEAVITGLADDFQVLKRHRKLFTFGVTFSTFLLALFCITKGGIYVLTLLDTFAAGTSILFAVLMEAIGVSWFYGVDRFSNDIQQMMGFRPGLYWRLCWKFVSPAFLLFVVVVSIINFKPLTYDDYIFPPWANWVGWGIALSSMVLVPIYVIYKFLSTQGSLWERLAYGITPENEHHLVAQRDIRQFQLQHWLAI", "assay": "Activity at NET (unknown origin) at 10 uM relative to control", "outline": "as §1"}, "[4]": {"assay": "Oral bioavailability in Sprague-Dawley rat 3 umol/kg", "format": "ADME, organism-based", "conditions": "in vivo"}, "[5]": {"molecular_target": "Adenosine receptor A2a (Homo sapiens) (UniProt P29274)", "sequence (P29274 whole entry)": "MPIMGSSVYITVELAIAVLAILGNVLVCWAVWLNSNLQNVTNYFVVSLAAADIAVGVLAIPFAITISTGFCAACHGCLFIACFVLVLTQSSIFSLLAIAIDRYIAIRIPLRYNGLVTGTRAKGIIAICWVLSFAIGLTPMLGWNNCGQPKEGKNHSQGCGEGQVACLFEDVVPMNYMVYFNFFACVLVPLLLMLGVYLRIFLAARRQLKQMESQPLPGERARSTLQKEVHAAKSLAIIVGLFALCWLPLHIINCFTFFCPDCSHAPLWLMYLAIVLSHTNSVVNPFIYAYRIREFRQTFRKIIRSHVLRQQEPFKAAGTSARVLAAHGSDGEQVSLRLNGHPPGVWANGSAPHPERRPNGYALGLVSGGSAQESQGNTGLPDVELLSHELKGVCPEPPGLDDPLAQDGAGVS", "assay": "Activity at adenosine A2a receptor (unknown origin) at 10 uM relative to control", "outline": "as §1"}, "Mus musculus": {"test_system": "Mus musculus", "assay": "Cognitive enhancing effect in CF-1 mouse at 1 to 10 mg/kg, sc administered 60 mins prior to acquisition phase by novel object exploration test", "format": "functional, organism-based", "outline": "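Male CF-1 mice given 1, 3 or 10 mg/kg s.c. 60 min before acquisition with two identical objects; one object then swapped for a novel one; mice re-tested 15 min later. Novel/familiar interaction ratio (50% = no preference) from manual scoring; mean ± SD; ANOVA with Newman–Keuls post hoc.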"}, "[6]": {"assay": "Tmax in Sprague-Dawley rat 3 umol/kg, po", "format": "ADME, organism-based", "conditions": "in vivo"}, "[7]": {"assay": "Equilibrium solubility of the compound at pH 7.4", "format": "physicochemical", "conditions": "buffer"}, "[8]": {"assay": "Induction of phospholipidosis in mouse I-13.35 cells by EthD-2 staining-based assay", "format": "cell-based"}, "[9]": {"assay": "Apparent permeability from apical to basolateral side in MDCK cells", "format": "ADME, cell-based, Canis lupus familiaris", "conditions": "dog", "outline": "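MDCK monolayers; A-to-B Papp in 1 × 10⁻⁶ cm/s; efflux taken as ratio of A-to-B Papp over B-to-A Papp.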"}, "Histamine H3 receptor [10]": {"molecular_target": "T1, Histamine H3 receptor (Homo sapiens, UniProt Q9Y5N1)", "T1 sequence (Q9Y5N1 whole entry)": "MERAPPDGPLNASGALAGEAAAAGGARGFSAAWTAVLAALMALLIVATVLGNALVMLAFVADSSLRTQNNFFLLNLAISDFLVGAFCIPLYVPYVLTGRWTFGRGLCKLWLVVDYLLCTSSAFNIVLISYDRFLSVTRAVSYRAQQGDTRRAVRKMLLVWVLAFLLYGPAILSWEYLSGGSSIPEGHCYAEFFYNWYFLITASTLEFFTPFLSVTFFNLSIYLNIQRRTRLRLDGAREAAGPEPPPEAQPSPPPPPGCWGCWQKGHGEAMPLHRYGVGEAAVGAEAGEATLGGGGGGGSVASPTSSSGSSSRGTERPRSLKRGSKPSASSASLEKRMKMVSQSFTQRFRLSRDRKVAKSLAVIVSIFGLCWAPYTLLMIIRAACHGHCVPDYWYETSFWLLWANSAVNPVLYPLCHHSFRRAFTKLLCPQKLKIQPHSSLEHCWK", "assay": "Displacement of [3H]-N-alpha-methylhistamine from human histamine H3 receptor expressed in CHOK1 cells after 1.5 hrs by scintillation proximity assay", "format": "cell-based, CHO-K1", "outline": "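Human H3R-CHO-K1 membranes incubated 1.5 h with test compound and [3H]-N-α-methylhistamine in SPA format; nonspecific binding defined with 10 μM imetit; bead-bound radioligand counted. Average of n > 2, standard error <50%.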"}, "[11]": {"assay": "Cmax in Sprague-Dawley rat 3 umol/kg, po", "format": "ADME, organism-based", "parameters": "dose 3 umol/kg, route oral", "conditions": "in vivo"}, "[12]": {"assay": "Intrinsic clearance in rat liver microsomes", "format": "ADME", "conditions": "read-out: CLH"}, "[13]": {"molecular_target": "Histamine H1 receptor (Homo sapiens) (UniProt P35367)", "sequence (P35367 whole entry)": "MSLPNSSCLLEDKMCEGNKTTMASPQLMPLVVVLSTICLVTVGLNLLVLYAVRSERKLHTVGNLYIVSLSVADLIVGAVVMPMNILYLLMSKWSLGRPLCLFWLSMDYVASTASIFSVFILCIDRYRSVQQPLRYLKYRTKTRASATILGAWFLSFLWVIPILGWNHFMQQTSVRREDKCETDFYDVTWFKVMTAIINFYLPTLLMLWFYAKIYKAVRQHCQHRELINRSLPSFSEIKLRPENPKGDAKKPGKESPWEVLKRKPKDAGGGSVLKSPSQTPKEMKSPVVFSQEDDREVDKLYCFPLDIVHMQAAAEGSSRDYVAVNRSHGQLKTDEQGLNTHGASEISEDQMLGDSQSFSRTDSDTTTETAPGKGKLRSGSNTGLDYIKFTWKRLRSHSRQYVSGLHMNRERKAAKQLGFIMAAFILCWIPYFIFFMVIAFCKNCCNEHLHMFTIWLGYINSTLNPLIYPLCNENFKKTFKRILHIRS", "assay": "Activity at histamine H1 receptor (unknown origin) at 10 uM relative to control", "outline": "as §1"}, "[14]": {"assay": "Volume of distribution at steady state in rat at 3 umol/kg, iv", "format": "ADME, organism-based", "conditions": "in vivo, read-out: Vdss", "outline": "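Male fasted rats given a single IV dose. Volume of distribution taken as the mean from plasma sampling after the IV dose. Animals per compound: 1 to 7.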"}, "Salmonella typhimurium": {"test_system": "Salmonella typhimurium", "assay": "Genotoxicity in Salmonella typhimurium by Ames test", "format": "toxicity, organism-based", "conditions": "salmonella enterica subsp. enterica serovar typhimurium"}, "[15]": {"assay": "Drug recovery in Sprague-Dawley rat urine at 3 umol/kg, iv after 24 hrs", "format": "ADME, organism-based", "conditions": "read-out: Drug recovery"}, "[16]": {"molecular_target": "Histamine H4 receptor (Homo sapiens) (UniProt Q9H3N8)", "sequence (Q9H3N8 whole entry)": "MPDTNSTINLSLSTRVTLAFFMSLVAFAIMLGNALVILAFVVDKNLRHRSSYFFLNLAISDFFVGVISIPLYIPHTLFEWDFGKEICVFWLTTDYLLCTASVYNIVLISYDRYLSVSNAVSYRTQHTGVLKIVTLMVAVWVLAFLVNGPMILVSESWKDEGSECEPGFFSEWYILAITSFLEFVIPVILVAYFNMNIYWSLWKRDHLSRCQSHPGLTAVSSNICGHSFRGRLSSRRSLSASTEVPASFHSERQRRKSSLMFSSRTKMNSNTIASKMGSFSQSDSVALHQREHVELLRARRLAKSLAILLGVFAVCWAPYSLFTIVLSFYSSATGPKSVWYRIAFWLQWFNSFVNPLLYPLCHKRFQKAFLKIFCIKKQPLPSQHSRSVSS", "assay": "Activity at histamine H4 receptor (unknown origin) at 10 uM relative to control", "outline": "as §1"}, "Brain": {"test_system": "Brain", "assay": "Drug uptake in Sprague-Dawley rat brain at 3 umol/kg, iv after 1 hr", "format": "ADME, organism-based", "conditions": "in vivo", "outline": "(§2)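 3 μmol/kg IV; plasma, brain and CSF sampled at 1 h, n = 4; brain not corrected for ~2–3% vascular contamination; nonspecific binding during CSF sampling not evaluated; mean with standard deviation.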"}, "Homo sapiens [17]": {"organism": "Homo sapiens", "assay": "Activity at GABA receptor (unknown origin) at 10 uM relative to control", "outline": "as §1"}, "[18]": {"assay": "Apparent half life in Sprague-Dawley rat", "format": "ADME, organism-based", "conditions": "in vivo, read-out: t1/2(app) (converted)"}, "Homo sapiens [19]": {"organism": "Homo sapiens", "assay": "Activity at nicotinic acetylcholine receptor (unknown origin) at 10 uM relative to control", "outline": "as §1"}, "[20]": {"molecular_target": "T2, 5-hydroxytryptamine receptor 1A (Homo sapiens) (UniProt P08908)", "T2 sequence (whole entry)": "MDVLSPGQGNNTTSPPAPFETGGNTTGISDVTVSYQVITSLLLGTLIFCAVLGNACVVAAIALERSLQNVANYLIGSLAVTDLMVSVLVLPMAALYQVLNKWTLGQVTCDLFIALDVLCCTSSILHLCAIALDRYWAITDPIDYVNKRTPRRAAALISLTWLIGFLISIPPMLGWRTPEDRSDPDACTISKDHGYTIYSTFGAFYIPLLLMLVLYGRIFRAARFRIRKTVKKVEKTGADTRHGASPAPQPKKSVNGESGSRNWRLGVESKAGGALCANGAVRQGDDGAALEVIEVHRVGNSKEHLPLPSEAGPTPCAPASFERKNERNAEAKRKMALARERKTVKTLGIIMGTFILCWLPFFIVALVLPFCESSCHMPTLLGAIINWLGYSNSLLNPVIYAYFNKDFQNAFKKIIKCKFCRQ", "assay": "Activity at 5-HT1A receptor (unknown origin) at 10 uM relative to control", "outline": "as §1"}, "[21]": {"assay": "Octanol-water partition coefficient, log D of the compound by shake flask HPLC analysis", "format": "physicochemical", "outline": "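logD between octanol and water by shake-flask with HPLC analysis.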"}, "Rattus norvegicus [22]": {"organism": "Rattus norvegicus", "assay": "Inhibition of rat sigma-2 receptor at 10 uM relative to control", "outline": "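Radioligand binding screen within a 144-receptor secondary pharmacology panel, run at a single 10 μM test concentration. The response is expressed as percent activity. Activity was judged against each assay's own defined criteria.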"}, "[23]": {"molecular_target": "Histamine H2 receptor (Homo sapiens) (UniProt P25021)", "sequence (P25021 whole entry)": "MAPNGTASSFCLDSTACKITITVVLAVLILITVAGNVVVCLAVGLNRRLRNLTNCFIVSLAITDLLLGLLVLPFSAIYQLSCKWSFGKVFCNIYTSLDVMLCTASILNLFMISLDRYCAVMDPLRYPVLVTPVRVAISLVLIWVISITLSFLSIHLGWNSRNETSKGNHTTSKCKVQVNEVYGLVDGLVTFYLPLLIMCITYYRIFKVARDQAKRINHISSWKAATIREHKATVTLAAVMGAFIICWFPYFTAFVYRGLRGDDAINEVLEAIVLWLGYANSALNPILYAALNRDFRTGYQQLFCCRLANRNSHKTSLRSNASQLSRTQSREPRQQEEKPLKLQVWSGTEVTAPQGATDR", "assay": "Activity at histamine H2 receptor (unknown origin) at 10 uM relative to control", "outline": "as §1"}, "[24]": {"assay": "Drug uptake in Sprague-Dawley rat CSF at 3 umol/kg, iv after 1 hr", "format": "ADME, organism-based, Cerebrospinal fluid", "conditions": "read-out: Drug uptake", "outline": "as §2"}, "[25]": {"assay": "Half life in rat at 3 umol/kg, iv", "format": "ADME, organism-based", "conditions": "in vivo", "outline": "(§3)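 IV dosing in male fasted rats, doses in μmol/kg; mean Vss, half-life and clearance derived; number of rats per compound reported.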"}, "[26]": {"assay": "Plasma concentration in Sprague-Dawley rat at 3 umol/kg, iv after 1 hr", "format": "ADME, organism-based", "outline": "as §2"}, "Histamine H3 receptor [27]": {"molecular_target": "T1, Histamine H3 receptor", "assay": "Antagonist activity at human histamine H3 receptor long form expressed in CHOK1 cells assessed as inhibition of R-alpha-methylhistamine-induced [35S]GTPgammaS binding after 3 hrs by scintillation proximity assay", "format": "functional, cell-based, CHO-K1", "outline": "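Membranes from CHO-K1 cells stably expressing human H3R long form (445 aa) incubated 3 h with test compound, 25 nM R-α-methylhistamine, 10 μM GDP, 0.2 nM [35S]GTPγS and WGA PVT SPA beads; bead-bound [35S]GTPγS counted by scintillation. Average of n > 2, standard error <20%.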"}, "[28]": {"molecular_target": "D(2) dopamine receptor (Homo sapiens) (UniProt P14416)", "sequence (P14416 whole entry)": "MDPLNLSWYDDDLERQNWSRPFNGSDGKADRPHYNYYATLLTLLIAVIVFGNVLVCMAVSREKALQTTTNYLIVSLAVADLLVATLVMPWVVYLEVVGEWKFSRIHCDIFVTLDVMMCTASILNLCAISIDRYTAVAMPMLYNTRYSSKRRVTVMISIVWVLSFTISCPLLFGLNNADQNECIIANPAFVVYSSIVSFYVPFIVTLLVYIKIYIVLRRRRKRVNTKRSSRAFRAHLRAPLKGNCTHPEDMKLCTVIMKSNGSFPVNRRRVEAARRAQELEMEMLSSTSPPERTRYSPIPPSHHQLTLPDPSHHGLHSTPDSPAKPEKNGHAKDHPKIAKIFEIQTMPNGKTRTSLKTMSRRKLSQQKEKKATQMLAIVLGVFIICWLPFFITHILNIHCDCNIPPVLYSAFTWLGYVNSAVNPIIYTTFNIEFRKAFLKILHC", "assay": "Activity at dopamine D2 receptor (unknown origin) at 10 uM relative to control", "outline": "as §1"}, "[29]": {"molecular_target": "T3, Muscarinic acetylcholine receptor M2 (Homo sapiens) (UniProt P08172)", "T3 sequence (whole entry)": "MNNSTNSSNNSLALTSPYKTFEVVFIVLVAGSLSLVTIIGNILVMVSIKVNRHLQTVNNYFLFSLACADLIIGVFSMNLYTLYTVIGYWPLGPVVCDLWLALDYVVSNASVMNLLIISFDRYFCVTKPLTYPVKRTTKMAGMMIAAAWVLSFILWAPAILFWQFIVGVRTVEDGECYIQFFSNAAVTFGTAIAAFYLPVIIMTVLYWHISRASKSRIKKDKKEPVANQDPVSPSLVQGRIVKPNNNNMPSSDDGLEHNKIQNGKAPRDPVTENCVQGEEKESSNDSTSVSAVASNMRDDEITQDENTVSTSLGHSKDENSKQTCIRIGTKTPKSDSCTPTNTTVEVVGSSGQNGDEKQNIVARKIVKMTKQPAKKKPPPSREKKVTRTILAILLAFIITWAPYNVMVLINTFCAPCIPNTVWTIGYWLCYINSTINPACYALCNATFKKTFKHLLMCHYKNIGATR", "assay": "Activity at muscarinic M2 receptor (unknown origin) at 10 uM relative to control", "outline": "as §1"}, "[30]": {"assay": "Plasma clearance in Sprague-Dawley rat", "format": "ADME, organism-based", "conditions": "read-out: AUC"}, "[31]": {"assay": "Intrinsic clearance in human liver microsomes", "format": "ADME", "conditions": "read-out: CLH", "outline": "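Human liver microsomal clearance, expressed as μL/min/mg.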"}, "Rattus norvegicus [32]": {"test_system": "Rattus norvegicus", "assay": "[…] clearance in rat at 3 umol/kg, iv", "format": "ADME, organism-based", "conditions": "in vivo", "outline": "as §3"}}, "note": "The source made the active and inactive calls."}
{"smiles": "CC(C)N1CCN(C(=O)[C@H]2CC23CCN(C2CCOCC2)CC3)CC1", "values": [{"measurement": "Activity", "setting": "[1]", "value": "> 10", "unit": "%"}, {"measurement": "fraction unbound", "setting": "[2]", "value": 0.87}, {"measurement": "Activity", "setting": "[3]", "value": "> 10", "unit": "%"}, {"measurement": "bioavailability", "setting": "[4]", "value": 99, "unit": "%"}, {"measurement": "Activity", "setting": "[5]", "value": "> 10", "unit": "%"}, {"measurement": "Activity", "setting": "Mus musculus", "value": "Active"}, {"measurement": "Tmax", "setting": "[6]", "value": 6, "unit": "h"}, {"measurement": "solubility thermodynamic", "setting": "[7]", "value": "> 500", "unit": "µM"}, {"measurement": "EC50", "setting": "[8]", "value": "> 300000", "unit": "nM"}, {"measurement": "Papp A→B", "setting": "[9]", "value": 13, "unit": "×10⁻⁶ cm/s"}, {"measurement": "Ki", "setting": "Histamine H3 receptor [10]", "value": 0.8, "unit": "nM"}, {"measurement": "Cmax", "setting": "[11]", "value": 71, "unit": "nM"}, {"measurement": "microsomal CLint", "setting": "[12]", "value": 7, "unit": "µL/min/mg"}, {"measurement": "Activity", "setting": "[13]", "value": "> 10", "unit": "%"}, {"measurement": "Vd", "setting": "[14]", "value": 34.6, "unit": "L/kg"}, {"measurement": "Activity", "setting": "Salmonella typhimurium", "value": "Non-toxic"}, {"measurement": "dose excreted at 24 h", "setting": "[15]", "value": 14, "unit": "%"}, {"measurement": "Activity", "setting": "[16]", "value": "> 10", "unit": "%"}, {"measurement": "Drug uptake", "setting": "Brain", "value": 540, "unit": "nmol/kg"}, {"measurement": "Activity", "setting": "Homo sapiens [17]", "value": "> 10", "unit": "%"}, {"measurement": "half-life", "setting": "[18]", "value": 15, "unit": "h"}, {"measurement": "Activity", "setting": "Homo sapiens [19]", "value": "> 10", "unit": "%"}, {"measurement": "Activity", "setting": "[20]", "value": "> 10", "unit": "%"}, {"measurement": "logD", "setting": "[21]", "value": -0.26}, {"measurement": "inhibition", "setting": "Rattus norvegicus [22]", "value": 62, "unit": "%"}, {"measurement": "Activity", "setting": "[23]", "value": "> 10", "unit": "%"}, {"measurement": "concentration at 1 h", "setting": "[24]", "value": 34, "unit": "nM"}, {"measurement": "half-life", "setting": "[25]", "value": 25.3, "unit": "h"}, {"measurement": "concentration at 1 h", "setting": "[26]", "value": 180, "unit": "nM"}, {"measurement": "IC50", "setting": "Histamine H3 receptor [27]", "value": 8.3, "unit": "nM"}, {"measurement": "Activity", "setting": "[28]", "value": "> 10", "unit": "%"}, {"measurement": "Activity", "setting": "[29]", "value": "> 10", "unit": "%"}, {"measurement": "clearance", "setting": "[30]", "value": 53, "unit": "mL/min/kg"}, {"measurement": "microsomal CLint", "setting": "[31]", "value": "< 4", "unit": "µL/min/mg"}, {"measurement": "CL", "setting": "Rattus norvegicus [32]", "value": 16.4, "unit": "mL/min/kg"}]}
